Source: PubChem BioAssay (several laboratories)
MT1-MMP act inh: MT1-MMP (human) activation inhibition | HT1080 RFP-PRO-GFP cells, GFP/RFP ratio fluorescence, overnight; percent of plate control window, DMSO zero | AID 651647 | GFP/RFP ratio change, % at 20 µM | 360,000 compounds, 0.061% hits;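 active = GFP/RFP ratio change of at least 30% with cell ATP level not reduced by more than half and red fluorescence within 50% of control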
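Assay system – RFP-PRO-GFP reporter HT1080 cells · Compound dosing – single dose of 20 µM compound, 1% DMSO final · Incubation – overnight compound exposure at 37 °C · Measure – GFP/RFP fluorescence ratio · Benchmarks – DMSO wells and RFP-L50D-GFP cells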
TMEM16A inh: blocks the mouse calcium-activated chloride channel TMEM16A; Q8BHY3; HEK293 TMEM16A/YFP iodide influx fluorescence, ionomycin; normalized B-score (activity score, 25-100; higher = stronger inhibition) at 10 µM; 310,000 compounds, 1.2% hits;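 active = ratio plate-corrected score three or more library SD toward inhibition, starting fluorescence score within five deviations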;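 also: score derived from kinetic fluorescence span divided by baseline fluorescence per well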
ANO1 activ: mouse TMEM16A channel activation, primary screen; Q8BHY3; HEK293 TMEM16A/YFP-H148Q/I152L, iodide quench fluorescence; active compounds read low; B-score at 10 µM; 340,000 compounds, 0.3% hits; AID 623877;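 active = fluorescence-ratio B-score plate-corrected deviation score at least 3 library SD below zero, with starting fluorescence score within 5 deviations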;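 also: channel opened by trigger with iodide after compound preincubation; score built on the fluorescence ratio of max minus min over baseline; more negative score means more quench and so TMEM16A activation or potentiation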
DAGLB inhibitor: diacylglycerol lipase beta (human) inhibition. 340,000 compounds, 0.059% hits. HEK293T DAGLB membrane lysate, EnzChek fluorogenic substrate. inhibition, % at 5.17 µM. Q8NCG7; in the data active = inhibition above about 34%;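 also: 0% = enzyme with vehicle and 100% = wells lacking enzyme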
Target sequence (Q8NCG7 whole entry, looked up): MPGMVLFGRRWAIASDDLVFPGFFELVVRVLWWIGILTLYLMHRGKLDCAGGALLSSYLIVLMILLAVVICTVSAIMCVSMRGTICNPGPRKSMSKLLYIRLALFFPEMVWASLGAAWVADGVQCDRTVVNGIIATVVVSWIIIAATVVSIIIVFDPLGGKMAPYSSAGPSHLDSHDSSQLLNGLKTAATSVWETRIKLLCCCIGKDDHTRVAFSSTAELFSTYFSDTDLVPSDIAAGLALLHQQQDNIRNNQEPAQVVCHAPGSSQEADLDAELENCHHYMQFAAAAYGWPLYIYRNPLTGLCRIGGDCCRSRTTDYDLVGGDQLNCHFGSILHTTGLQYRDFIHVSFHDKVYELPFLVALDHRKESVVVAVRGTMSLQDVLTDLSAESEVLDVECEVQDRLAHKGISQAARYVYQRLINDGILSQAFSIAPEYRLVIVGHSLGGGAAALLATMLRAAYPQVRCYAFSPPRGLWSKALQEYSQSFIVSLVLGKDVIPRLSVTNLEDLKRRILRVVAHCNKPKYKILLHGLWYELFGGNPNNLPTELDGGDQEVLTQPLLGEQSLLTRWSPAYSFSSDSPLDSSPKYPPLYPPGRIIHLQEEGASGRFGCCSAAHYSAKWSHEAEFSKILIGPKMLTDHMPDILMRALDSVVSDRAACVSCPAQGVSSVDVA
TMEM16A reconf: re-confirmation of mouse TMEM16A chloride channel inhibitors | HEK293 TMEM16A/YFP-H148Q, iodide quench fluorescence; ionomycin added to raise cell calcium | 2,300 compounds, 39% hits | shares compounds with TMEM16A inh | inhibition, % at 10 µM;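 active = mean duplicate percent inhibition, scaled so buffer wells are 0 and the reference blocker 100, over three buffer SD above buffer mean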
HEK293 Ca mobil: alters calcium mobilization in TMEM16A HEK293 cells, counter-screen; TMEM16A/YFP HEK293, Fluo4 calcium mobilization; 2,300 compounds, 2% hits; AID 652231; calcium response (% of ionomycin), % at 10 µM; shares compounds with TMEM16A inh;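 active = duplicate-averaged calcium signal over 20% of the ionomycin maximum, relative to buffer baseline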;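 also: each well's signal is peak minus trough fluorescence divided by its pre-addition baseline; 0% = buffer wells and 100% = ionomycin wells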
YFP-HEK293 quench: acts in parental YFP-HEK293 cells lacking TMEM16A, counter-screen; shares compounds with TMEM16A inh; iodide YFP quench, ionomycin; YFP ratio F(max-min)/F0 at 10 µM; 2,300 tested, under 10 active; AID 652233;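 active = yellow fluorescent protein signal ratio exceeding the buffer control mean by over 5 SD of those controls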;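 also: ratio is mean of duplicate wells from kinetic YFP trace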
ClC-1 rat inh: rat ClC-1 inhibition, TMEM16A specificity screen. 2,300 tested, under 10 active. shares compounds with TMEM16A inh. CHO ClC-1-YFP, iodide influx fluorescence quench; iodide control reads 0, buffer control 100. ratio percent, % at 10 µM;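 active = duplicate-mean ratio percent above the mean of iodide-only control wells, which defines zero, plus 5 of their SD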;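 also: higher percent means stronger block of ClC-1 iodide influx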
Numbers without * were called inactive; i = inactive; nt = no result shown; ! = not active in a repeat. Most compounds without a hit are left out; they make up all but 1.3% or so of the library.

SMILES	MT1-MMP act inh	TMEM16A inh	ANO1 activ	DAGLB inhibitor	TMEM16A reconf	HEK293 Ca mobil	YFP-HEK293 quench	ClC-1 rat inh
Cc1ccc(C(=O)N2CCN(c3ccc(NC(=O)COc4ccccc4C)cc3)CC2)cc1	6	i	i	-3	nt	nt	nt	nt
CCOc1ccccc1NC(=O)Nc1c(C)n(-c2ccccc2)c(=O)n1C	2	100*	i	0	i	i	-0.81	-1
CCOC(=O)N1CCN(C(=O)C2CCCN(Cc3nc(-c4ccc(Cl)cc4)oc3C)C2)CC1 (stereo not given)	-3	25*	i	0	i	i	-0.98	-8
N#Cc1nc(COc2ccccc2F)oc1NCCCn1ccnc1	2	100*	nt	0	i	i	-1.2	-8
COc1cc(C)c(C(=O)Oc2cc(C)c(C(=O)O)c(O)c2)c(O)c1	1	100*	i	9	18%*	i	-0.94	-8
Cc1nnc(SCc2nnc(-c3cccs3)o2)n1Cc1ccccc1	0	i	i	-2	nt	nt	nt	nt
COc1ccccc1OCC(=O)Nc1oc(-c2ccccc2)c(-c2ccccc2)c1C#N	8	25*	i	-7	29%*	i	-0.65	-15
CC(C)(C)S(=O)(=O)N1Cc2cc(CO)cc(CCO)c2[C@@H]1CCO	4	nt	nt	-1	nt	nt	nt	nt
CC(C)(C)C(=O)COC(=O)c1cccc(NC(=O)c2ccco2)c1	0	i	i	-1	nt	nt	nt	nt
CN1/C(=C\C(=O)c2ccco2)C(C)(C)c2ccccc21	62	i	i	-5	26%*	i	-0.68	-2
O=C(CSc1ccccn1)N1CCN(c2cccc(Cl)c2)CC1	0	25*	i	-3	i	i	-0.89	-14
CC1CCCC(NC(=O)C2CCN(S(=O)(=O)N3CCOCC3)CC2)C1C (stereo not given)	2	25*	i	-4	i	i	-0.88	-4
CCOC(=O)c1ccc(NC(=O)c2nc[nH]c2C(=O)N[C@H](C)CO)cc1	3	nt	nt	0	nt	nt	nt	nt
CCCc1nc(N2CCOCC2)c(C#N)c2c1CCCC2	nt	100*	i	-5	i	i	-1.1	-10
COc1ccc(CCNC(=S)N2CCC(Cc3ccccc3)CC2)cc1OC	0	100*	i	1	i	i	-1	-14
C#CCOCCOCCOCCNc1nc(N2CCOCC2)nc(N2CCN(C(=O)CCCCCCCCCCNC(=O)[C@@H](CCSC)n3cc(CCO)nn3)CC2)n1	-2	i	i	-6	nt	nt	nt	nt
CC(C)CSc1nnc2c(n1)[nH]c1ccccc12	7	i	i	1	nt	nt	nt	nt
O=C(NCc1ccccc1)c1cc(C2CCCCN2S(=O)(=O)c2ccccc2)on1 (stereo not given)	1	nt	nt	nt	nt	nt	nt	nt
CCOC(=O)c1c(C)[nH]c(C(=O)N/N=C/c2cc([N+](=O)[O-])ccc2O)c1C	-6	25*	i	5	20%*	i	-1.1	-8
COc1ccc(C(=O)COC(=O)c2ccccc2NS(=O)(=O)c2ccc(O)c([N+](=O)[O-])c2)cc1	5	25*	i	13	30%*	i	-0.86	-10
Nc1cccc(N=[N+]([O-])c2cccc(N)c2)c1	6	nt	i	5	nt	nt	nt	nt
O=S(=O)(Nc1nc2ccccc2nc1N1CCN(c2ccccc2)CC1)c1ccc(F)cc1	-10	i	i	13	32%*	i	-0.86	-14
CCN(CC)CCNC1=NCCn2c1cc1cc(OC)ccc12	9	25*	i	4	i	i	-0.98	-12
CCc1ccccc1N(C)C(=O)CCc1nc(-c2ccc(C)cc2)no1	3	100*	i	-6	i	i	-1.1	6
Cc1ccc(-n2c(SCC(=O)Nc3cccc(S(=O)(=O)NC4=NCCCCC4)c3)nc3ccccc3c2=O)cc1C	0	i	i	1	nt	nt	nt	nt
SMILES	MT1-MMP act inh	TMEM16A inh	ANO1 activ	DAGLB inhibitor	TMEM16A reconf	HEK293 Ca mobil	YFP-HEK293 quench	ClC-1 rat inh
Cn1c(SCC(=O)Nc2ccc(NC(=O)c3ccccc3)cc2)nnc1-c1ccncc1	-2	i	i	2	nt	nt	nt	nt
N/C(=N\OC(=O)c1cccc(F)c1)c1ccccc1	2	25*	i	-11	i	i	-0.9	-9
CC(=O)c1cccc(NC(=S)NC(=O)c2cccc(Cl)c2)c1	2	25*	i	-10	i	28%*	-1.2	-6
Cc1cccc(C)c1NS(=O)(=O)c1ccc(-c2cnc(C3CC3)o2)cc1	6	25*	i	1	29%*	i	-1.2	-4
O=C(C1=C(O)/C(=C/c2ccc(O)cc2)CCC1)C(F)(F)F	-1	25*	i	-2	i	i	-0.93	-21
CC(=O)c1nnn(-c2nc(N)nc(N(c3ccccc3)c3ccccc3)n2)c1C	-3	i	i	-3	nt	nt	nt	nt
CS(=O)(=O)N(CC(=O)N1CCCC1)C1CCCCC1	-2	nt	nt	1	nt	nt	nt	nt
CCCCC(=O)Oc1c(S(=O)(=O)c2ccccc2)c(C)nn1C(C)(C)C	-1	25*	i	-7	i	i	-0.93	-4
Cc1ccc(S(=O)(=O)N2CCN(c3ccnc4cc(Cl)ccc34)CC2)cc1C	2	i	i	-1	nt	nt	nt	nt
Cc1ccc(NC(=O)CSc2ncnc3ccccc23)cc1S(=O)(=O)N1CCCCCC1	-6	25*	i	-6	27%*	i	-1.2	-16
CN(c1cccc(NC(=O)CCSc2ccccc2)c1)S(C)(=O)=O	3	i	i	-1	nt	nt	nt	nt
CN(C)C(=S)N=c1ssc(=S)n1Cc1cccnc1	0	nt	i	-3	nt	nt	nt	nt
Oc1c(Br)cc(Br)cc1C=Nc1cccc2ncccc12	-1	i	i	13	18%*	i	-1	-6
Fc1ccc(-c2nc3c4ccccc4ccn3c2Cc2ccsc2)cc1	0	nt	nt	nt	nt	nt	nt	nt
Cc1ccc(/C=N/N2C(=S)SC(C)(C)C2N(O)C(=O)Nc2ccc([N+](=O)[O-])cc2)cc1 (stereo not given)	-16	i	i	-5	nt	nt	nt	nt
N#Cc1c(NC(=O)c2ccc([N+](=O)[O-])o2)sc2c1CCC2	-7	100*	i	15	41%*	i	-1.2	-6
